Experimental data taken from PubChem BioAssay AID651740 (Broad Institute, 2012).
The whole screen tested about 5,600 compounds, of which about 1,200 (21%) were called active. About 3% were inconclusive and are not listed. Not all results are given here. Unmarked numbers belong to inactive results.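 The calls were made as follows: active = mean inhibition above about 95%, with at least 55% of replicates also reaching it (limit read from the data); inconclusive = meets just one of the two conditions; inactive = meets neither condition.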

Assay: Trypanosoma cruzi growth blockers in host fibroblasts – NIH3T3 host cells, beta-gal parasites, cherry-pick, set 2, confirmation (AID 651740);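 also: plate controls were neutral control median for no effect and positive control median for full effect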
Conditions: T. cruzi beta-gal in NIH3T3, GalScreen luminescence, 90 h; at 2.09 µM; active compounds read high
Method in brief: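 Material: beta-gal T. cruzi in mouse NIH/3T3 fibroblasts / Medium: DMEM, 2% FBS, 1% PSG / Also added: T. cruzi trypomastigotes, 5000 per well / Compound: single dose, 100 nL pinned DMSO compound / Timing: ≥90 h co-culture with compound, 60 min detection reagent / Technique: GalScreen lysis and luminescent beta-gal signal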

SMILES | inhibition
C[C@@H]1CN([C@@H](C)CO)C(=O)c2cc(NC(=O)Cc3ccccc3)ccc2O[C@@H]1CN(C)Cc1ccc(Oc2ccccc2)cc1 | 94.9%
CCCC#Cc1ccc([C@@H]2[C@@H](C#N)N(C(=O)C3CCCC3)[C@@H]2CO)cc1 | 73.2%
C[C@@H]1CCCCO[C@H](CN(C)C(=O)Nc2ccc(C(F)(F)F)cc2)[C@H](C)CN([C@H](C)CO)C(=O)c2cc(NC(=O)Nc3ccc(C(F)(F)F)cc3)ccc2O1 | 115% (active)
C[C@@H]1CN([C@@H](C)CO)S(=O)(=O)c2ccc(/C=C/c3ccccc3)cc2O[C@H]1CN(C)Cc1ccccc1 | 106% (active)
O=S(=O)(Cc1ccccc1)N1CCCCN2[C@@H](CO)[C@H](c3ccc(-c4ccccc4)cc3)[C@@H]2C1 | 78.8%
C[C@H]1CN([C@@H](C)CO)S(=O)(=O)c2ccc(C#CC3CCCC3)cc2O[C@H]1CN(C)C(=O)Cc1ccncc1 | 79.4%
COc1ccc(CN(C)C[C@H]2OCCCC[C@H](C)Oc3ccc(NC(=O)Nc4ccc5c(c4)OCO5)cc3C(=O)N([C@H](C)CO)C[C@@H]2C)cc1 | 83%
CC(C)(C)[S@@](=O)N1Cc2cc(C(=O)NCc3ccc4c(c3)OCO4)nc(-c3cccc(-c4ccccc4)c3)c2[C@H]1CCO | 91.6%
Cc1ccc(-c2ccc3c(c2)O[C@H](CN(C)C)[C@@H](C)CN([C@H](C)CO)S3(=O)=O)cc1 | 41.9%
C[C@@H]1CN([C@H](C)CO)C(=O)c2cc(-c3cncnc3)cnc2O[C@H]1CN(C)C(=O)Nc1ccc2c(c1)OCO2 | -52%
C[C@@H]1CN([C@H](C)CO)C(=O)Cc2cc(NC(=O)Cc3ccccc3)ccc2O[C@H]1CN(C)Cc1ccc(Oc2ccccc2)cc1 | 20.7%
C[C@H](CO)N1C[C@H](C)[C@@H](CN(C)Cc2ccncc2)Oc2cc(Br)ccc2S1(=O)=O | 92.7%
C[C@H](CO)N1C[C@H](C)[C@H](CN(C)S(=O)(=O)c2cccc(F)c2)Oc2ncc(/C=C/c3ccccc3)cc2C1=O | 46.4%
C[C@@H]1CCCCO[C@H](CN(C)Cc2ccc(Cl)c(Cl)c2)[C@H](C)CN([C@@H](C)CO)C(=O)c2cc(NC(=O)C3CCCCC3)ccc2O1 | 110% (active)
COc1cccc(S(=O)(=O)Nc2ccc3c(c2)[C@H]2C[C@H](CC(=O)NCc4ccc(Cl)cc4)O[C@H](CO)[C@H]2O3)c1 | 2.49%
CCC(=O)N1CC[C@@H]2[C@@H](CO)N(C)c3ccc(-c4cccc(OC)c4)cc3[C@@H]21 | 91.1%
CC(=O)N1[C@H](CNC(=O)C2CC2)[C@@H](c2ccc(-c3cccc(F)c3)cc2)[C@@H]1CO | -2.15%
C[C@H]1CN([C@@H](C)CO)S(=O)(=O)c2ccc(C#CC3CCCC3)cc2O[C@@H]1CN(C)C(=O)c1cccc(F)c1 | 100% (active)
COc1ccc(S(=O)(=O)Nc2ccc3c(c2)C(=O)N([C@H](C)CO)C[C@@H](C)[C@@H](CN(C)CC2CCCCC2)OCCCC[C@@H](C)O3)cc1 | 105% (active)
COc1ccc(C#Cc2cnc3c(c2)C(=O)N([C@@H](C)CO)C[C@H](C)[C@@H](CN(C)C(C)=O)O3)cc1 | -5.22%

SMILES | inhibition
CC(=O)N(C)C[C@H]1Oc2cc(C#CCN(C)C)ccc2S(=O)(=O)N([C@@H](C)CO)C[C@@H]1C | 91.3%
C[C@@H]1CN([C@H](C)CO)C(=O)c2cc(NS(=O)(=O)c3cccs3)ccc2O[C@@H](C)CCCCO[C@@H]1CN(C)S(=O)(=O)c1ccc(Cl)cc1 | 63.6%
COc1ccc(S(=O)(=O)Nc2ccc3c(c2)C(=O)N([C@H](C)CO)C[C@H](C)[C@H](CN(C)Cc2ccc(C(F)(F)F)cc2)O3)cc1 | 85.4%
O=S(=O)(c1ccccc1)N1CC[C@@H]2[C@@H](CO)Nc3ccc(-c4ccccc4F)cc3[C@@H]21 | 98.3% (active)
CC(C)CC#Cc1ccc2c(c1)O[C@H](CN(C)S(=O)(=O)c1cccc(F)c1)[C@@H](C)CN([C@@H](C)CO)S2(=O)=O | 110% (active)
CCS(=O)(=O)N1CCCCN2[C@@H](CO)[C@@H](c3ccc(-c4ccccc4)cc3)[C@@H]2C1 | 27.5%
C[C@H](CO)N1C[C@H](C)[C@@H](CN(C)S(=O)(=O)c2ccc(F)cc2)Oc2cc(C3=CCCC3)ccc2S1(=O)=O | 78.5%
C[C@@H]1CN([C@H](C)CO)S(=O)(=O)c2ccc(C#C[C@@H](C)O)cc2O[C@@H]1CN(C)Cc1ccc(-c2ccccc2)cc1 | 96.9% (active)
C[C@H]1CCCCO[C@H](CN(C)Cc2ccc(C(F)(F)F)cc2)[C@@H](C)CN([C@@H](C)CO)C(=O)c2cc(NC(=O)C3CCCCC3)ccc2O1 | 111% (active)
C[C@@H]1CN([C@@H](C)CO)C(=O)CCCn2cc(nn2)CO[C@@H]1CN(C)S(=O)(=O)c1ccccc1F | 34.3%
C[C@@H]1CN([C@H](C)CO)C(=O)c2cc(NS(=O)(=O)c3ccc(Cl)cc3)ccc2O[C@@H](C)CCCCO[C@H]1CN(C)Cc1ccccc1 | 94.6%
CN(C)C(=O)c1ccc(-c2ccc3c(c2)[C@H]2[C@H](CCN2C(=O)c2ccc4c(c2)OCO4)[C@H](CO)N3)cc1 | 72.2%
Cc1ccccc1-c1ccc([C@H]2[C@H]3CN(S(=O)(=O)c4ccc(F)cc4)CCCCN3[C@H]2CO)cc1 | 93.8%
C[C@@H]1CN([C@H](C)CO)C(=O)c2cc(C#Cc3ccccn3)cnc2O[C@H]1CN(C)Cc1ccccc1 | 76.7%
O=C(Nc1ccccc1)N1CCCCN2[C@H](CO)[C@@H](c3ccc(C#Cc4ccccn4)cc3)[C@H]2C1 | 39.3%
COCCNC[C@@H]1[C@H](c2ccccc2)[C@H](CO)N1c1nc(C)c(C)s1 | 5.12%
C[C@@H]1CN([C@@H](C)CO)C(=O)c2cc(NC(=O)Nc3cccc4ccccc34)ccc2O[C@@H](C)CCCCO[C@H]1CN(C)Cc1ccccc1 | 94.8%
CS(=O)(=O)N1[C@@H](C#N)[C@H](c2ccc(C#CC3CCCCC3)cc2)[C@@H]1CO | 35.7%
C[C@@H]1CCCCO[C@H](CN(C)C(=O)NC2CCCCC2)[C@H](C)CN([C@H](C)CO)C(=O)c2cc(NS(=O)(=O)c3ccc(Cl)cc3)ccc2O1 | 50.5%
Cc1ccc(S(=O)(=O)N(C)C[C@H]2OCCCC[C@H](C)Oc3ccc(NC(=O)Cc4ccccc4)cc3C(=O)N([C@@H](C)CO)C[C@@H]2C)cc1 | 95%

SMILES | inhibition
CO[C@H](CN(C)S(=O)(=O)c1ccc(Cl)cc1)[C@@H](C)CN(Cc1ccccc1Cl)[C@H](C)CO | 48.7%
C[C@H]1CCCCO[C@H](CN(C)Cc2ccccc2)[C@@H](C)CN([C@@H](C)CO)C(=O)c2cc(NC(=O)NC3CCCCC3)ccc2O1 | 43.1%
C[C@H](CO)N1C[C@H](C)[C@@H](CN(C)Cc2ccc(C(=O)Nc3ccccc3N)cc2)Oc2c(NC(=O)c3ccc(-c4nccs4)cc3)cccc2C1=O | 60.5%
O=C(C[C@@H]1C[C@@H]2c3cc(NC(=O)c4ccc5c(c4)OCO5)ccc3O[C@@H]2[C@@H](CO)O1)NCc1ccc(Cl)cc1 | -3.27%
COc1ccc(S(=O)(=O)N(C)C[C@H]2OCCCC[C@H](C)Oc3ccc(NS(=O)(=O)c4ccc(F)cc4)cc3C(=O)N([C@@H](C)CO)C[C@@H]2C)cc1 | 54%
C/C=C/c1ccc([C@H]2[C@H]3CN(S(=O)(=O)c4ccccc4)CCCCN3[C@H]2CO)cc1 | 40.8%
COc1ccc(NC(=O)N(C)C[C@@H]2OCCCC[C@@H](C)Oc3ccc(NS(=O)(=O)c4ccc(Cl)cc4)cc3C(=O)N([C@H](C)CO)C[C@H]2C)cc1 | 44.3%
C[C@@H]1CCCCO[C@H](CN(C)Cc2ccccc2)[C@@H](C)CN([C@@H](C)CO)C(=O)c2cc(NC(=O)Nc3ccc(F)cc3)ccc2O1 | 103% (active)
C[C@@H]1CN([C@@H](C)CO)C(=O)c2cc(NC(=O)Nc3ccc(C(F)(F)F)cc3)ccc2O[C@@H](C)CCCCO[C@H]1CN(C)C(=O)c1ccccc1 | 69.7%
N#Cc1ccc(-c2ccc3c(c2)[C@@H]2[C@@H](CCN2C(=O)Cc2ccncc2)[C@@H](CO)N3)cc1 | 54.9%
C[C@@H]1CN([C@H](C)CO)S(=O)(=O)c2ccc(-c3cccc(F)c3)cc2O[C@H]1CN(C)S(=O)(=O)c1ccc(F)cc1 | 74.9%
COc1cccc(S(=O)(=O)N2CCCCN3[C@H](CO)[C@H](c4ccc(-c5ccncc5)cc4)[C@H]3C2)c1 | 100% (active)
COc1ccc(NC(=O)N(C)C[C@@H]2Oc3c(NC(=O)NC4CCCCC4)cccc3C(=O)N([C@@H](C)CO)C[C@@H]2C)cc1 | 23.4%
C[C@@H]1CN([C@H](C)CO)C(=O)c2cccc(NC(=O)NC3CCCCC3)c2O[C@H]1CN(C)Cc1ccc(C(F)(F)F)cc1 | 106% (active)
O=C(c1cnccn1)N1CC[C@@H]2[C@H](CO)Nc3ccc(-c4cccc(F)c4)cc3[C@@H]21 | 87.3%
C[C@@H]1CN([C@H](C)CO)C(=O)c2cc(/C=C/c3ccccc3)cnc2O[C@@H]1CN(C)Cc1ccncc1 | 2.78%
Cc1ccc(-c2ccc([C@H]3[C@H](CO)N4CCCCN(Cc5cncnc5)C[C@@H]34)cc2)cc1 | 50.8%
C[C@@H]1CCCCO[C@H](CN(C)C(=O)Nc2cccc3ccccc23)[C@H](C)CN([C@H](C)CO)C(=O)c2cc(NS(=O)(=O)c3cccs3)ccc2O1 | 52.6%
